The source of these data is the RNAGym collection of RNA variant scans (doi:10.1126/science.aae0568).

The labels stand for the following.
B1: tRNA (parent)
chain: GUUCCGUUGGCGUAAUGGUAACGCGUCUCCCUCCUAAGGAGAAGACUGCGGGUUCGAGUCCCGUACGGAACG

Variants at the floor of the assay were thinned out.

Variants of B1 are the subject of the series. In words: yeast fitness relative to wild type (ratio to wild type); higher = fitter; tRNA-Arg(CCU), competitive growth, 37 C, YPD. Summed up:
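Changes in genotype frequencies gave Darwinian fitness relative to wild type. Frequencies were read by 100-nucleotide paired-end sequencing of gene amplicons before and after pooled Saccharomyces cerevisiae strains, carrying tRNA-Arg(CCU) gene variants at the native locus, were competed in YPD at 37°C for 24 hours in six replicates. A genotype was kept only with ≥ 100 starting reads, and estimates < 0.5 were set to 0.5.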
Consider GUUCCGUUGCCGUAAUGGUAAUGCGUCUCCCUCCUAAGGAGAACACUGCGGGUUCGAGUCCCGUACGGAACG, for which the yeast fitness is at most 0.5.

Consider GUUCCGUUGCUGUAAUGGUAACGCCUCUCGCUCCUAAGGAGAAGACUGCGGGUUCGAGUCCCGUACCGAACG, for which the yeast fitness was 0.511.

For the variant GUUCCGUUGCCGUAAUGGUAACGCGUCUCCCUCCUAAGGAGAAGGCUGCGGGUUCGAGUCACGUACGGAGCG, the yeast fitness was at most 0.5.

Take GUUCCGUUGCCGUAAUGGUAACGCGUCUCCCUCCUAAGGAGAAGACUGCGGGUUCGGGUCCCGUACGGUACG: the yeast fitness came out at 0.559.

Regarding GUUCCGUUGCCGUAAUGGUAAUGCGACUCCCUCCUAAGGAGAAGACUGUGGGUUCGAGUCCCGUUCGGAACG, the yeast fitness is at most 0.5.

Regarding GUUCCGUUGCCGUAAUGGUAACGCGUCUCCCUCCUAAGGAGAAGACUGCGGGUUCGCGUCCCGUACGGAACG, the yeast fitness is at most 0.5.

On to GUUCCGUUGCCGUAAUGGUAACGCGUCUCCCUCCUAAGGAGACGACUGUGGGUUCGAGUCCCGUACGGAACG, for which the yeast fitness is at most 0.5.

GUUCCGUUGCCGUAAUGGUAACGAGUCUCCCUGCUAAGGGGGAGACUGCGGGUUCGAGUCCCGUACGGAACG: the yeast fitness is at most 0.5.

Regarding GUUCCGUUGCCGUAAUGGUAACGCGUCUCCCUCCUAAGGAGAAGUCUGCGGGUUCGAGUCGCGUACGGAACG, the yeast fitness was at most 0.5.

Take GUUCCGUUGCCGUAAUGGUAACGAGUCUCCCUCCUAAGGAGAAGACUGCGAGUUCGAGUCCCGUGCGGACCG: the yeast fitness came to 0.55.

Regarding GUUCCGUUGCCGUAAUGGUAAGGCGUCUCCCUUCUCAGGUGAAGACUGCGGGUUCGAGUCCCGUACGGAACG, the yeast fitness was at most 0.5.

Regarding GUUCCGUUGCGGUAAUGGUAACGCGUCUCCCUCCUAAGGAGAAGACUGCGGGUUCGAGUCCCGUACGGAACG, the yeast fitness was determined as 0.682.

As to GUUCCGUUGCCGUAAUGGUAAAGGGCCUCCCUCCUAAGGAGAAGACUGCGGGAUCGAGUCCCGUACGGAACG, the yeast fitness was at most 0.5.

Consider GUUCCGUUGCCGUAAUGGUAAAGGGUCUCCCUCCUAAGGAGAAGACUGCGGGAUCGAGUCCCGUACGGAACG, for which the yeast fitness is 0.547.

For GUUCCGUUGCCGUAAUGGUAAUGCGUCUCCCUCCUAAGGAGAAGACUGCGGGUUCGAGUCUCGUACGGAACG, the yeast fitness worked out at 0.518.

On to GUUCCGUUGCCGUAAUGGUAACGCGUCUCCCUCCUAAGGAGAAGUCUCCGGGUUCGAGUCCCGUACGGAACG, for which the yeast fitness turned out to be 0.53.

For GUUCCGUUGCCGUAAUGGUAACGCGUCUCCCUCCUAAGGAGAAGACUGCGGGUUCGAGUCCCGUUCGGAACG, the yeast fitness is 0.767.

Take GUUCCGUUGCCGUAAUGGUAACGCGUCUCCCUCCUAAGGAGAAGACUGCGGGUUCGAGUCCCGUGCGGAACG: the yeast fitness was 0.719.

As for GUUCCGUUGCCGUAAUGGUAACGCGUCUCCCUCCUAAGGAGAAGACUGCGGGUUCGAGUCCCGUCCGGAACG, the yeast fitness came to 0.76.

On to GUUCCGUUGCUGUAAUGGUAACGCGACUCCCUCCUAAGGAGAAGACUGUGGGUUCGAGUCCCGUUCGGAACG, for which the yeast fitness is at most 0.5.

GUUCCGUUGCCGUAAUGGUAACGCGUCUCCCUCCUAAGGAGAGGACUGCGGGUUCGAGUCCCGUACGGAACG: the yeast fitness stood at 0.739.

Regarding GUUCCGUUGCCGUAAUGGUAACGCGUCUCCCUCCUAAGGAGAUGAGUGCGGGUUCGAGUCCCGUACGGAACG, the yeast fitness was at most 0.5.

Consider GUUCCGUUGCCGUAAUGGUAACGCGUCUCCCUCCUAAGGAGAAGUCUGGGGGUUCGAGUCCCGUACGGAACG, for which the yeast fitness worked out at 0.583.

Take GUUCCGUUGCCGUAAUGGUAAGGCGUCUGCCUCCUAAGGAGAAGAUUGCGGGUUCGAGUCCCGUCCGGAACG: the yeast fitness is at most 0.5.

With GUUCCGUUGCCGUAAUGGUAAUGCGUCUCCCUCCUAAGGAGAAGACUGCGGGUUCGAGGUCCGUACGGAACG, the yeast fitness is at most 0.5.

Regarding GUUCCGUUGCAGUAAUGGUAACGCGUCUCCCUCCUAAGGAGAAGACUGGGGGUUAGAGUCCCGUACGGAACG, the yeast fitness is at most 0.5.

Consider GUUCCGUUGCAGUAAUGGUAACGCGUCUCCCUCCUACGGAGAAGACUGGGGGUUCGAGUCCCGUACGCGACG, for which the yeast fitness is at most 0.5.

Turning to GUUCCGUUGCUGUAAUGGUCACGCGUCUCCCUCCUAAGGAGAAGACUGCGGGUUCGUGUCCCGUACGGAACG, the yeast fitness is at most 0.5.

With GUUCCGUUGCCGUAAUGGUAACGCGUCUCCCUCCUAAGGAGAAGACUGCGGGUUCGCGUCCCGAACGGAACG, the yeast fitness is at most 0.5.

Turning to GUUCCGUUGCCGUAAUGGUAACGCGUCUCCCUCCUAAGGAGAAGACUGCGGGUUCGAGUCCCGUACGGCACG, the yeast fitness worked out at 0.785.

As to GUUCCGUUGCCGUAAUGGUAACGCGUCUCCCUCCUAAGGAGAAGACUGCGGGUUCGAGUCCCGUACGGGACG, the yeast fitness stood at 0.51.

As to GUUCCGUUGCCGUAAUGGUAACGCGUCUCCCUCCUAAGGAGAAGUCUGCGGGUUCGAGUCCCGUACGGAACG, the yeast fitness was found to be 0.778.

With GUUCCGUUGCCGUAAUGGUAAAGGGUCUCCCUCCUGAGGAGAAGACUACCGGUUCGAGUCCCGUACGGAACG, the yeast fitness was at most 0.5.

For GUUCCGUUGCCGUAAUGGUAAAGCGUCUCCCUCCUAAGGAGAAGACUGCGGGUUCCAGUCCCGUGCGGAACG, the yeast fitness was at most 0.5.

Turning to GUUCCGUUGCCGUAAUGGUAAUGCGUCUCCCUCCUAAGGAGAAGACUGCGGGUUCGAGUCCCGUACGGAGCG, the yeast fitness is 0.513.

Consider GUUCCGUUGCCGUAAUGGUAACGGGUCUCCCUCGUAAGGAGAAGACUGCGGGUGCGAGUCCCGUACGGAUCG, for which the yeast fitness was found to be 0.703.

Take GUUCCGUUGCCGUAAUGGUAACGCGUCUCCCUCCUAAGGAGAAGACUGCGGGUUCGAGUCCCGUACGGAGCG: the yeast fitness was determined as 0.644.

Take GUUCCGUUGCCGUAAUGGUAACGCGUCUCCCUCCUAAGGAGAAGACUGCGGGUUCGAGUCCCGUACGGAUCG: the yeast fitness is 0.75.
